Source: ChEMBL document CHEMBL4229352, “Synthesis, antileishmanial activity and mechanism of action studies of novel β-carboline-1,3,5-triazine hybrids” (Eur J Med Chem, 2018)
Active and inactive are the calls of the source. The calls are words filed in the database; no cut-off is given here.

Key:
Leishmania amazonensis [1] = test: Antileishmanial activity against promastigote forms of Leishmania amazonensis after 72 hrs by XTT/PMS dye based spectrophotometric analysis; assay type: functional, organism-based
How it was run: (§1)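 Log-phase parasites (promastigotes 48 h, axenic amastigotes 72 h) plated at the printed density with increasing compound concentrations; 72 h at 25 °C (promastigotes) or 32 °C (axenic amastigotes). XTT/PMS (0.5 and 0.3 mg/mL) added in the dark, absorbance at 450 nm after 4 h; IC50 versus negative control by regression. Mean ± SD of at least three independent experiments.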

[2] = Cytotoxicity against mouse J774A1 cells assessed as reduction in cell viability after 48 hrs by MTT assay; assay type: cell-based, J774.A1
How it was run: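 J774-A1 macrophages in RPMI 1640 with 10% FBS, plated and left 24 h at 37 °C, 5% CO2. Supernatant then replaced by increasing compound concentrations for 48 h. After a PBS wash, MTT (2 mg/mL) was added for 4 h at 25 °C in the dark, formazan dissolved in DMSO, absorbance read at 570 nm. CC50 by regression versus negative control; at least three experiments.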

Leishmania amazonensis [3] = test: Induction of lipid body storage in promastigote forms of Leishmania amazonensis at IC50 after 24 hrs by nile red staining based fluorescence assay relative to control; assay type: functional
Leishmania amazonensis [4] = test: Induction of morphological alteration in promastigote forms of Leishmania amazonensis assessed as reduction in cell volume at 6.2 uM after 24 to 72 hrs by scanning electron microscopic analysis; assay type: functional, organism-based
How it was run: (§2)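 Promastigotes (1 x 10^6/mL) exposed to 6.2 μM for 24, 48 or 72 h at 25 °C alongside untreated controls. Fixed in 2.5% glutaraldehyde in 0.1 M cacodylate buffer. For TEM, post-fixed 1 h in 1% OsO4 with 0.8% potassium ferrocyanide in cacodylate buffer. For SEM, samples were gold-coated before viewing.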

Leishmania amazonensis [5] = test: Induction of morphological alteration in promastigote forms of Leishmania amazonensis assessed as cell rounding at 6.2 uM after 24 to 72 hrs by scanning electron microscopic analysis; assay type: functional, organism-based; how it was run: as §2
[6] = Selectivity index, ratio of CC50 for mouse J774A1 cells to IC50 for promastigote forms of Leishmania amazonensis; assay type: toxicity; conditions: read-out: Ratio CC50/IC50
How it was run: (§3)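 Selectivity index calculated as CC50 in J774-A1 macrophages (48 h MTT) divided by IC50 for L. amazonensis promastigotes or axenic amastigotes (72 h XTT/PMS).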

Leishmania amazonensis [7] = test: Induction of ultrastructural alteration in promastigote forms of Leishmania amazonensis assessed as formation of mitochondrial swelling at 6.2 uM after 48 hrs by transmission electron microscopic analysis; assay type: functional, organism-based; how it was run: as §2
Leishmania amazonensis [8] = test: Antileishmanial activity against axenic amastigote forms of Leishmania amazonensis after 72 hrs by XTT/PMS dye based spectrophotometric analysis; assay type: functional, organism-based; how it was run: as §1
Leishmania amazonensis [9] = test: Induction of ROS generation in promastigote forms of Leishmania amazonensis at IC90 after 24 hrs by H2DCFDA staining based spectrofluorometric analysis relative to control; assay type: functional
Leishmania amazonensis [10] = test: Induction of ultrastructural alteration in promastigote forms of Leishmania amazonensis assessed as formation of storage-lipid bodies at 6.2 uM after 48 hrs by transmission electron microscopic analysis; assay type: functional, organism-based; how it was run: as §2
Leishmania amazonensis [11] = test: Induction of ultrastructural alteration in promastigote forms of Leishmania amazonensis assessed as ultrastructural alteration in plasma membrane at 6.2 uM after 24 hrs by transmission electron microscopic analysis; assay type: functional, organism-based; how it was run: as §2
Leishmania amazonensis [12] = test: Induction of ultrastructural alteration in promastigote forms of Leishmania amazonensis assessed as ultrastructural alteration in mitochondrial membrane at 6.2 uM after 24 hrs by transmission electron microscopic analysis; assay type: functional, organism-based; how it was run: as §2
Leishmania amazonensis [13] = test: Induction of ultrastructural alteration in promastigote forms of Leishmania amazonensis assessed as formation of mitochondrial swelling at 6.2 uM after 72 hrs by transmission electron microscopic analysis; assay type: functional, organism-based; how it was run: as §2
[14] = Selectivity index, ratio of CC50 for mouse J774A1 cells to IC50 for axenic amastigote forms of Leishmania amazonensis; assay type: toxicity; conditions: read-out: Ratio CC50/IC50; how it was run: as §3
Leishmania amazonensis [15] = test: Induction of ROS generation in promastigote forms of Leishmania amazonensis at IC50 after 24 hrs by H2DCFDA staining based spectrofluorometric analysis relative to control; assay type: functional
Leishmania amazonensis [16] = test: Induction of ultrastructural alteration in promastigote forms of Leishmania amazonensis assessed as alteration in plasma membrane at 6.2 uM after 48 hrs by transmission electron microscopic analysis; assay type: functional, organism-based; how it was run: as §2
Leishmania amazonensis [17] = test: Induction of lipid body storage in promastigote forms of Leishmania amazonensis at IC90 after 24 hrs by nile red staining based fluorescence assay relative to control; assay type: functional
Leishmania amazonensis [18] = test: Induction of ROS generation in promastigote forms of Leishmania amazonensis at IC50 to IC90 uM after 24 hrs in presence of NAC by H2DCFDA staining based spectrofluorometric analysis; assay type: functional, organism-based
Leishmania amazonensis [19] = test: Induction of ultrastructural alteration in promastigote forms of Leishmania amazonensis assessed as alteration in flagellar pocket with vacuoles at 6.2 uM after 72 hrs by transmission electron microscopic analysis; assay type: functional, organism-based; how it was run: as §2
[20] = Selectivity index, ratio of CC50 for mouse J774.G8 cells to IC50 for promastigote forms of Leishmania amazonensis MHOM/BR/75/Josefa; assay type: toxicity; conditions: read-out: Ratio CC50/IC50
Leishmania amazonensis [21] = test: Antileishmanial activity against promastigote forms of Leishmania amazonensis MHOM/BR/75/Josefa after 72 hrs by haemocytometry; assay type: functional, organism-based
Leishmania amazonensis [22] = test: Antileishmanial activity against axenic amastigote forms of Leishmania amazonensis MHOM/BR/75/Josefa after 72 hrs by haemocytometry; assay type: functional, organism-based

| Compound | IC50 (Leishmania amazonensis [1]) [µM] | CC50 at 48 h [2] [µM] | selectivity ratio [6] | further results |
| --- | --- | --- | --- | --- |
| CC(C)Nc1nc(NCCNC(=O)c2cc3c([nH]c4ccccc43)c(-c3ccc(F)cc3)n2)nc(NC(C)C)n1 | > 100 | – | – | – |
| CC(C)Nc1nc(NCCNC(=O)c2cc3c([nH]c4ccccc43)c(-c3ccccc3Cl)n2)nc(NC(C)C)n1 | > 100 | – | – | – |
| NNc1nc(NN)nc(NCCNC(=O)c2cc3c([nH]c4ccccc43)c(-c3ccccc3)n2)n1 | > 100 | – | – | – |
| COc1ccc(-c2nc(C(=O)NCCNc3nc(NC(C)C)nc(NC(C)C)n3)cc3c2[nH]c2ccccc23)cc1 | 6.2 | 146 | 23.5 | Activity (Leishmania amazonensis [3]): 9%; Activity (Leishmania amazonensis [4]): Active; Activity (Leishmania amazonensis [5]): Active; Activity (Leishmania amazonensis [7]): Active; IC50 (Leishmania amazonensis [8]): 1.2 µM; Activity (Leishmania amazonensis [9]): 184.8%; Activity (Leishmania amazonensis [10]): Active; Activity (Leishmania amazonensis [11]): Active; Activity (Leishmania amazonensis [12]): Active; Activity (Leishmania amazonensis [13]): Active; selectivity ratio [14]: 121; Activity (Leishmania amazonensis [15]): 81.9%; Activity (Leishmania amazonensis [16]): Active; Activity (Leishmania amazonensis [17]): 428.6%; Activity (Leishmania amazonensis [18]): Active; Activity (Leishmania amazonensis [19]): Active |
| O=C(NCCNc1nc(Cl)nc(Cl)n1)c1cc2c([nH]c3ccccc32)c(-c2cccc([N+](=O)[O-])c2)n1 | 5.1 | 83.1 | 16.3 | IC50 (Leishmania amazonensis [8]): 1.1 µM; selectivity ratio [14]: 75.5 |
| CC(C)Nc1nc(NCCNC(=O)c2cc3c([nH]c4ccccc43)c(-c3ccccc3)n2)nc(NC(C)C)n1 | 7.5 | 98.1 | 13.1 | IC50 (Leishmania amazonensis [8]): 35 µM; selectivity ratio [14]: 2.8 |
| CC(C)Nc1nc(NNC(=O)c2cc3c([nH]c4ccccc43)c(-c3ccccc3Cl)n2)nc(NC(C)C)n1 | > 100 | – | – | – |
| O=C(NNc1nc(Cl)nc(Cl)n1)c1cc2c([nH]c3ccccc32)c(-c2ccccc2Cl)n1 | 34.1 | 22 | 0.6 | – |
| O=C(NCCCCCCNc1nc(Cl)nc(Cl)n1)c1cc2c([nH]c3ccccc32)c(-c2ccccc2)n1 | > 100 | – | – | – |
| CCCCNC(=O)c1cc2c([nH]c3ccccc32)c(-c2ccc(OC)cc2)n1 | – | – | – | selectivity ratio [20]: 2080; IC50 (Leishmania amazonensis [21]): 0.25 µM |
| O=C(NCCNc1nc(Cl)nc(Cl)n1)c1cc2c([nH]c3ccccc32)c(-c2ccc(F)cc2)n1 | > 100 | – | – | – |
| CN1CCN(c2nc(NCCNC(=O)c3cc4c([nH]c5ccccc54)c(-c4ccccc4)n3)nc(N3CCN(C)CC3)n2)CC1 | > 100 | – | – | – |
| COc1ccc(-c2nc(C(=O)NCc3ccccc3)cc3c2[nH]c2ccccc23)cc1 | – | – | – | IC50 (Leishmania amazonensis [22]): 1 µM; IC50 (Leishmania amazonensis [21]): 2.6 µM |
| O=C(NCCNc1nc(NCc2ccccc2)nc(NCc2ccccc2)n1)c1cc2c([nH]c3ccccc32)c(-c2ccccc2)n1 | > 100 | – | – | – |
| COc1ccc(-c2nc(C(=O)NNc3nc(NC(C)C)nc(NC(C)C)n3)cc3c2[nH]c2ccccc23)cc1 | > 100 | – | – | – |
| O=C(NCCNc1nc(Cl)nc(Cl)n1)c1cc2c([nH]c3ccccc32)c(-c2ccccc2Cl)n1 | 7.6 | 28.5 | 3.8 | – |
| COc1ccc(-c2nc(C(=O)NCCNc3nc(Cl)nc(Cl)n3)cc3c2[nH]c2ccccc23)cc1 | 67.5 | 201 | 3 | IC50 (Leishmania amazonensis [8]): 1 µM; selectivity ratio [14]: 201 |
| CC(C)Nc1nc(NNC(=O)c2cc3c([nH]c4ccccc43)c(-c3ccc(F)cc3)n2)nc(NC(C)C)n1 | 43.4 | 50 | 1.2 | – |
| O=C(NNc1nc(Cl)nc(Cl)n1)c1cc2c([nH]c3ccccc32)c(-c2ccc(F)cc2)n1 | > 100 | – | – | – |
| O=C(NCCNc1nc(NC2CCCCC2)nc(NC2CCCCC2)n1)c1cc2c([nH]c3ccccc32)c(-c2ccccc2)n1 | > 100 | – | – | – |
| CC(C)Nc1nc(NCCNC(=O)c2cc3c([nH]c4ccccc43)c(-c3cccc([N+](=O)[O-])c3)n2)nc(NC(C)C)n1 | 44.6 | 86.3 | 1.9 | – |
| CCCCCCCCCCCCCCCCOP(=O)([O-])OCC[N+](C)(C)C [MILTEFOSINE] | 18.5 | 40.5 | 2.2 | IC50 (Leishmania amazonensis [8]): 2.4 µM; selectivity ratio [14]: 16.9 |
| CC(C)Nc1nc(NNC(=O)c2cc3c([nH]c4ccccc43)c(-c3ccccc3)n2)nc(NC(C)C)n1 | 39.7 | 103 | 2.6 | IC50 (Leishmania amazonensis [8]): 32.5 µM; selectivity ratio [14]: 3.16 |
| O=C(NNc1nc(Cl)nc(Cl)n1)c1cc2c([nH]c3ccccc32)c(-c2ccccc2)n1 | 43.3 | 94.5 | 2.2 | IC50 (Leishmania amazonensis [8]): 1.1 µM; selectivity ratio [14]: 85.9 |
| O=C(NCCNc1nc(N2CCOCC2)nc(N2CCOCC2)n1)c1cc2c([nH]c3ccccc32)c(-c2ccccc2)n1 | > 100 | – | – | – |
| COc1ccc(-c2nc(C(=O)NNc3nc(Cl)nc(Cl)n3)cc3c2[nH]c2ccccc23)cc1 | > 100 | – | – | – |
| O=C(NCCNc1nc(Cl)nc(Cl)n1)c1cc2c([nH]c3ccccc32)c(-c2ccccc2)n1 | 30.9 | 135 | 4.4 | IC50 (Leishmania amazonensis [8]): 1.9 µM; selectivity ratio [14]: 70.8 |
